Most compounds without a hit are left out; they make up all but 1.1% or so of the library.
CAL PDZ FP-1 = human CAL PDZ-peptide interaction inhibition; Q9HD26; purified CAL PDZ, TMR-peptide fluorescence polarization, 1 h; inhibition, % at 20 µM; 0.02% of 330,000 active; AID 504414;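 active means highest replicate inhibition of at least 40%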;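 further: plate controls were DMSO neutral control wells for no effect and unlabeled competitor peptide control wells for full effect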
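Material – purified CerCALP PDZ construct · Detection – FP readout, S and P plane fluorescence · Measure – percent inhibition from loss of millipolarization · Controls – unlabelled peptide for full inhibition, DMSO wells as neutral · Probe or stimulus – TMR-labelled reporter peptide T*-PRC34 bound in PDZ groove · Times – 1 h at RT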
Keap1 Nrf2 FP = disrupts human Keap1 binding to Nrf2 peptide; Q14145; Keap1 Kelch-Nrf2 peptide fluorescence polarization, 1536-well; 0.15% of 340,000 active; AID 504523; inhibition, % at 9.4 µM; in the data active means inhibition above about 12%;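 further: human Keap1 Kelch domain with fluorescein labeled Nrf2 9mer peptide probe; 0% = neutral control wells and 100% = peptide positive control; higher means more block of Keap1 binding to Nrf2 peptide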
Target sequence (Q14145 whole entry, looked up, the tested form may be a part): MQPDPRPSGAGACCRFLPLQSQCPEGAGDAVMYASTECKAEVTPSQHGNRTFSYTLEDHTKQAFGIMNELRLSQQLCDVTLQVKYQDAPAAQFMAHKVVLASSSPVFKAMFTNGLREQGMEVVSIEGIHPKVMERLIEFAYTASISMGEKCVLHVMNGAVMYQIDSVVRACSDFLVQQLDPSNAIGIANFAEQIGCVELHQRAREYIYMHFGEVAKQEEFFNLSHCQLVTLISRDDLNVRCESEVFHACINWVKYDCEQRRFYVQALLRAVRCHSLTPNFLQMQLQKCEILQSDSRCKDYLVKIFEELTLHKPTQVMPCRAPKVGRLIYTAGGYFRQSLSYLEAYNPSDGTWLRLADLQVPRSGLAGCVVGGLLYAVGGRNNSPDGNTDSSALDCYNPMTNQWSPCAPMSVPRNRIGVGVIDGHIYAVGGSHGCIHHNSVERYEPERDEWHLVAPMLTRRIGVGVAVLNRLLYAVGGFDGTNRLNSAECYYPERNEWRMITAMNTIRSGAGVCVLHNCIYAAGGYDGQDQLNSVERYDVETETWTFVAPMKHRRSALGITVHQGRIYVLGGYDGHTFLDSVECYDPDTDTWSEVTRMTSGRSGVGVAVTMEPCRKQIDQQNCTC
CAL PDZ FP-2 = inhibitors of human CAL PDZ peptide binding | purified CAL PDZ, TMR-peptide fluorescence polarization, 1 h | AID 602252 | Q9HD26 | 0.92% of 300,000 active | inhibition, % at 24.9 µM;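 active means mean inhibition of at least 30% with at least half of replicates also reaching 30%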;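 further: 0% = DMSO neutral control and 100% = excess unlabeled competitor peptide PRC23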
miR122 inh = inhibitors of miR-122 in Huh7 cells | Huh7 miR-122 Renilla luciferase sensor, 48 h; neutral wells = 0, positive control = 100 | activation (reporter increase), % at 12.5 µM | 0.3% of 340,000 active;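 active means mean replicate activation score at least 90 and every replicate individually at or above 90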;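 further: higher luciferase means less miR-122 activity so hits act as miR-122 inhibitors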
LANA DNA inh = inhibitors of KSHV LANA C-terminal domain DNA binding | MBP-C-LANA/FAM-LBS DNA binding, fluorescence polarization | inhibition, % at 9 µM | 0.078% of 340,000 active | AID 504423;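 active means highest replicate inhibition at or above 60% at 9 µM, even if other replicates fall short; inactive means all replicates below 60% inhibition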;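 further: 0% = neutral control wells and 100% = 4 µM acridine orange control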
* = called active by the depositor; u = inconclusive; x = no result given; [ ] = remark or other dose.

SMILES | CAL PDZ FP-1 | Keap1 Nrf2 FP | CAL PDZ FP-2 | miR122 inh | LANA DNA inh
CCOc1ccccc1N1CCN(C(=O)c2ccncc2)CC1 | -2 | -2 | -3 | x | 3
O=S(Cc1ccccc1)CC(O)(c1ccc(Cl)cc1)c1ccc(Cl)cc1 (configuration not stated) | -1 | 0 | -3 | 139* | 0
C[C@@H]1CCCCO[C@@H](CN(C)C(=O)c2ccccc2)[C@@H](C)CN([C@@H](C)CO)C(=O)c2cc(NC(=O)Cc3ccccc3)ccc2O1 | x | x | x | 6[16.7 µM] | x
Cc1cc(F)c(F)cc1C(=O)N1CCCC1 | 0 | -2 | 53* | x | 0
O=C(COC(=O)CCSc1ccccc1)Nc1ccc(F)cc1Cl | -2 | 4 | -4 | -22 | 0
CC(C)CNC(=O)CSc1ccc(S(=O)(=O)N2CCN(C)CC2)cn1 | 0 | -4 | 39* | 0 | 0
CCOc1cc(N2CCOCC2)c(OCC)cc1NC(=O)COC(=O)c1ccc([N+](=O)[O-])o1 | 0 | -1 | 92* | -2 | 2
Cc1ccc(S(=O)(=O)OCC(=O)Nc2ccc(C(=O)O)c(O)c2)cc1 | -1 | -5 | -7 | -2 | 62*
C[C@H](CO)N1C[C@H](C)[C@@H](CN(C)CC2CCCCC2)Oc2c(NC(=O)c3cnccn3)cccc2C1=O | x | x | x | 48[16.7 µM] | x
Cc1ccccc1-n1nc2c(c1NC(=O)c1cc3ccccc3oc1=O)CS(=O)C2 (configuration not stated) | x | -1 | 97* | -2 | -1
CN1C(=O)c2cc(NC(=O)c3cscn3)ccc2OC[C@@H]2O[C@@H](CC(=O)NCC3CC3)CC[C@@H]21 | x | x | x | 0[16.7 µM] | x
COCC(=O)Nc1ccc(N2CCOCC2)c(S(=O)(=O)Nc2ccc(OC)cc2)c1 | -1 | 1 | u | 76 | 0
COc1ccc2[nH]c(=O)c(CN(C(=O)C3CCCO3)c3ccc(C)c(C)c3)cc2c1 (configuration not stated) | -1 | -5 | 48* | 2 | 1
C=CCN(CC=C)S(=O)(=O)c1ccc2nc(NC(=O)C(C)C)sc2c1 | -1 | -3 | 1 | 122* | -1
Cc1c(O)ccc(C(=O)COc2ccccc2F)c1O | -1 | -5 | 1 | 19 | -2
C[C@@H]1CN([C@H](C)CO)C(=O)c2cc(NC(=O)Cc3ccccc3)ccc2O[C@@H]1CN(C)S(=O)(=O)c1ccc(Cl)cc1 | x | x | x | 99*[16.7 µM] | x
CC(C)NC(=S)N1CCn2c(nc3ccccc32)C1 | 0 | -3 | x | 116* | -1
CO[C@@H]1CN(C)C(=O)c2ccc(NC(=O)C3CCCCC3)cc2OC[C@@H](C)N(C)C[C@@H]1C | x | x | x | 1[16.7 µM] | x
C[C@@H]1CN([C@H](C)CO)C(=O)c2cc(Br)cnc2O[C@@H]1CN(C)C(=O)C1CCCCC1 | x | x | x | 21[16.7 µM] | x
CC1CCN(C(=O)CSc2nnc(CNC(=O)c3ccc(S(=O)(=O)N(C)C)cc3)o2)CC1 | 0 | -5 | 55* | -6 | 0
CCC(=O)Nc1ccc2c(c1)OC[C@H](C)N(CC1CCOCC1)C[C@H](C)[C@H](OC)CN(C)C2=O | x | x | x | -1[16.7 µM] | x
Cc1cc(C(=O)O)ccc1-c1ccc(/C=C2\SC(=O)N(CC(=O)Nc3ccc4c(c3)OCO4)C2=O)o1 | -5 | 13* | -6 | -1 | 11
CO[C@@H]1CN(C)C(=O)c2ccc(NS(=O)(=O)c3ccccc3C)cc2OC[C@@H](C)NC[C@H]1C | x | x | x | 4[16.7 µM] | x
COc1ccc(-n2nnnc2/C=C/Nc2cc(C(F)(F)F)ccc2OC)cc1 | 0 | -4 | 105* | -1 | 1
Nc1nonc1C(=O)NCCNCc1ccccc1OCc1ccccc1F | -1 | -6 | 74* | -10 | 0
SMILES | CAL PDZ FP-1 | Keap1 Nrf2 FP | CAL PDZ FP-2 | miR122 inh | LANA DNA inh
COc1ccc(S(=O)(=O)Nc2ccc3c(c2)C(=O)N([C@@H](C)CO)C[C@@H](C)[C@H](CN(C)Cc2ccncc2)O3)cc1 | x | x | x | -3[16.7 µM] | x
C[C@@H]1CCCCO[C@@H](CN(C)C(=O)Nc2cccc3ccccc23)[C@H](C)CN([C@H](C)CO)C(=O)c2cc(NC(=O)c3ccncc3)ccc2O1 | x | x | x | -12[16.7 µM] | x
C/C(=N\Nc1ccccn1)c1ccc(S(=O)(=O)NCc2ccco2)cc1 | -2 | -3 | -3 | 110* | -1
CCCNC(=O)N1[C@H](CO)[C@H](c2ccc(C3=CCCC3)cc2)[C@@H]1CNC(C)=O | x | x | x | 0[16.7 µM] | x
O=C(NCc1ccc(F)cc1)c1c2c(nc3ccccc13)CCN(Cc1ccccc1)C2 | -2 | 3 | 57* | x | 1
C[C@H](CO)N1C[C@H](C)[C@H](CN(C)S(C)(=O)=O)OCCCC[C@H](C)Oc2ccc(NS(C)(=O)=O)cc2C1=O | x | x | x | 2[16.7 µM] | x
Brc1ccc(-n2cnc(-c3ccccc3)c2)cc1 | -3 | -5 | 51* | 11 | -1
O=C(COc1ccc(Cl)cc1Cl)Nc1ccc(CN2CCOCC2)cc1 | 0 | 3 | 84* | 3 | 0
O=C(C1CCCC1)N1C[C@H]2[C@@H](c3ccccc31)[C@H](CO)N2C(=O)c1cccnc1 | x | x | x | -12[16.7 µM] | x
C[C@@H]1CN([C@H](C)CO)C(=O)c2cc(NC(=O)Nc3ccccc3)ccc2O[C@@H]1CN(C)Cc1ccc(C(=O)Nc2ccccc2N)cc1 | x | x | x | 68[16.7 µM] | x
COc1ccc(S(=O)(=O)Nc2ccc3c(c2)OC[C@H](C)NC[C@@H](C)[C@@H](OC)CN(C)C3=O)cc1 | x | x | x | 14[16.7 µM] | x
Cc1cn(S(=O)(=O)c2ccc(Cl)cc2)c(C)n1 | -1 | 1 | 78* | x | -1
Oc1cc2c(cc1O)[C@H]1c3ccc(O)c(O)c3OC[C@@]1(O)C2 | 0 | -3 | x | -1 | 5
CCCCn1nnc(NC(=O)c2ccc([N+](=O)[O-])cc2Cl)n1 | 0 | -3 | 67* | -10 | 0
C[C@H](NC(=O)C[C@H]1C[C@@H]2c3cc(NC(=O)NC4CCCCC4)ccc3O[C@@H]2[C@H](CO)O1)c1ccccc1 | x | x | x | 3[16.7 µM] | x
CN(C)C(=O)CN1C(=O)C2CC=C(Cl)CC2C1=O (configuration not stated) | 0 | -2 | 32* | -4 | 7
C[C@H](NC(=O)N1CCn2c1nc1ccccc12)C(=O)N1CCCCC1 | 0 | 4 | 42* | -7 | -1
O=S(Cc1ccc(Cl)cc1)CC(O)(c1ccccc1)c1ccccc1 (configuration not stated) | -2 | -2 | -1 | 147* | 3
O=C(O/N=C1\CCS(=O)(=O)c2sccc21)c1c(F)cccc1F | -3 | -3 | 2 | x | 1
COc1ccc(CCNc2nc(-c3ccncc3)cs2)cc1OC | 0 | 2 | x | 7 | 0
O=C(NCCc1ccccc1)c1ccc(NC(=O)C2CC2)cc1 | -1 | -5 | 59* | 2 | 3
COc1cccc(-c2ccc3c(c2)[C@H]2[C@H](CCN2S(=O)(=O)c2ccccc2C)[C@@H](CO)N3)c1 | x | x | x | 97*[16.7 µM] | x

Assay outcomes from PubChem BioAssay.
